One assay concerns Brassica juncea. The assay can be described thus: Herbicidal activity against Brassica juncea assessed as growth inhibition at 150 g/ha postemergence treatment measured after 15 days by Greenhouse test. In kind it is functional. As to conditions: post-emergence, 360 h, read-out: GI. An outline of the steps:
(§1)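 Test compounds were made up as 100 g/L emulsifiable concentrates (DMF solvent, Tween-80 emulsifier) and diluted with water. About 20 seeds were sown 1–3 cm deep in clay soil (pH 6.5, 1.6% organic matter) in 9.5 cm pots, kept at 15–30 °C and 50% RH. Postemergence spray was applied to dicots at the 2-leaf stage and monocots at the 1-leaf stage. Controls were untreated and solvent-treated. Injury was scored visually at 15 days, with three replicates.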

The subject of a further assay is Eclipta prostrata. The assay can be described thus: Herbicidal activity against Eclipta prostrata assessed as growth inhibition at 150 g/ha postemergence treatment measured after 15 days by Greenhouse test. Format: functional. As to conditions: post-emergence, 360 h, read-out: GI. A digest of the protocol:
as §1

The subject of a further assay is Amaranthus retroflexus. The assay can be described thus: Herbicidal activity against Amaranthus retroflexus assessed as growth inhibition at 150 g/ha postemergence treatment measured after 15 days by Greenhouse test. In kind it is functional. As to conditions: post-emergence, 360 h, read-out: GI. A digest of the protocol: as §1
The test system of another assay is Setaria faberi. The assay can be described thus: Herbicidal activity against Setaria faberi (Giant Foxtail) assessed as growth inhibition at 150 g/ha postemergence treatment measured after 15 days by Greenhouse test. As to conditions: post-emergence, 360 h, read-out: GI. Format: functional. A digest of the protocol:
as §1

The subject of a further assay is Digitaria sanguinalis. Nature of the assay: Herbicidal activity against Digitaria sanguinalis (hairy crabgrass) assessed as growth inhibition at 150 g/ha postemergence treatment measured after 15 days by Greenhouse test. Format: functional. As to conditions: post-emergence, 360 h, read-out: GI. A digest of the protocol: as §1
The subject of the next assay is Echinochloa crus-galli. Nature of the assay: Herbicidal activity against Echinochloa crus-galli (barnyard grass) assessed as growth inhibition at 150 g/ha postemergence treatment measured after 15 days by Greenhouse test. As to conditions: post-emergence, 360 h, read-out: GI. Format: functional. An outline of the steps:
as §1

Assay [1] concerns the target T1, Protoporphyrinogen oxidase (Homo sapiens) (UniProt P50336).
T1 sequence (whole entry): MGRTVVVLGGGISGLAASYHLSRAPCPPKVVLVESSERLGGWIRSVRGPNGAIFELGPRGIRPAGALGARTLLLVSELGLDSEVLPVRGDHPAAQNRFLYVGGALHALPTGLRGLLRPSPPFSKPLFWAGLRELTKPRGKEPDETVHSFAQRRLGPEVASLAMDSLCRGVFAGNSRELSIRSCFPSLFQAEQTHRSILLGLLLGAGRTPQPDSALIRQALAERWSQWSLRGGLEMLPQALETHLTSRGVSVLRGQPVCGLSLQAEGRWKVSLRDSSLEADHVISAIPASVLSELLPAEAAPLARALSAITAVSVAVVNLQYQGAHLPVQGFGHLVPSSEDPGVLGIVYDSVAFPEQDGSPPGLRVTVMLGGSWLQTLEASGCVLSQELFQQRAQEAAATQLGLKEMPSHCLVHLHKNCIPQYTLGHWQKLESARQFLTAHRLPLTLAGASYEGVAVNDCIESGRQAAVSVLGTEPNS
Nature of the assay: Inhibition of Homo sapiens (human) recombinant protoporphyrinogen oxidase by fluorescence detection.

The next assay concerns Abutilon theophrasti. The assay can be described thus: Herbicidal activity against Abutilon theophrasti (velvetleaf) assessed as growth inhibition at 150 g/ha postemergence treatment measured after 15 days by Greenhouse test. Format: functional. As to conditions: post-emergence, 360 h, read-out: GI. A digest of the protocol:
as §1

The structures appear in SMILES notation.

Here are results for 23 molecules from ChEMBL document CHEMBL3045880, “Design and syntheses of novel N-(benzothiazol-5-yl)-4,5,6,7-tetrahydro-1H-isoindole-1,3(2H)-dione and N-(benzothiazol-5-yl)isoindoline-1,3-dione as potent protoporphyrinogen oxidase inhibitors” (J Agric Food Chem, 2011).

The Ki is the dissociation constant of the complex between target and ligand, obtained from inhibition or displacement. Regarding `CCOC(=O)CCSc1nc2cc(N3C(=O)C4=C(CCCC4)C3=O)c(Cl)cc2s1`, the inhibition of growth at 150 g/ha was 60% in the assay with Brassica juncea; 60% with Eclipta prostrata; 60% in the assay on Amaranthus retroflexus; below 50% in the assay with Setaria faberi; below 50% in the assay with Digitaria sanguinalis; below 50% with Echinochloa crus-galli. Besides, the Ki in assay [1] amounted to 320 nM.

With `CCOC(=O)CCSc1nc2cc(N3C(=O)C4=C(CCCC4)C3=O)c(F)cc2s1`, the inhibition of growth at 150 g/ha in the assay on Brassica juncea is 80%; in the assay with Eclipta prostrata, 80%; in the assay on Amaranthus retroflexus it was 80%; in the assay with Setaria faberi, below 50%; with Digitaria sanguinalis, 50%; with Echinochloa crus-galli it was 50%. Moreover, the Ki in assay [1] stood at 110 nM.

As to `CCOC(=O)C(C)(C)Sc1nc2cc(N3C(=O)C4=C(CCCC4)C3=O)c(Cl)cc2s1`, the inhibition of growth at 150 g/ha in the assay with Brassica juncea is below 50%; with Eclipta prostrata it was 60%; in the assay with Amaranthus retroflexus it was 80%; with Setaria faberi, below 50%; with Digitaria sanguinalis, below 50%; in the assay with Echinochloa crus-galli it was below 50%. Moreover, the Ki in assay [1] was found to be 1660 nM.

For `COC(=O)CSc1nc2cc(N3C(=O)C4=C(CCCC4)C3=O)c(Cl)cc2s1`, the inhibition of growth at 150 g/ha in the assay with Brassica juncea is below 50%; with Eclipta prostrata it was 60%; in the assay with Amaranthus retroflexus it was 60%; in the assay with Setaria faberi, below 50%; in the assay with Digitaria sanguinalis, below 50%; in the assay with Echinochloa crus-galli it was below 50%. Moreover, in assay [1], the Ki worked out at 3920 nM.

As for `CC(C)OC(=O)CSc1nc2cc(N3C(=O)C4=C(CCCC4)C3=O)c(F)cc2s1`, the inhibition of growth at 150 g/ha in the assay on Brassica juncea came to 60%; with Eclipta prostrata, 80%; in the assay on Amaranthus retroflexus, 80%; with Setaria faberi it was 50%; in the assay with Digitaria sanguinalis, 60%; in the assay with Echinochloa crus-galli it was 60%. Also, in assay [1], the Ki was 210 nM.

In the case of `CCOC(=O)CSc1nc2cc(N3C(=O)C4=C(CCCC4)C3=O)c(F)cc2s1`, the inhibition of growth at 150 g/ha was below 50% in the assay with Brassica juncea; 50% with Eclipta prostrata; 80% in the assay on Amaranthus retroflexus; 60% in the assay on Setaria faberi; 60% in the assay with Digitaria sanguinalis; 60% with Echinochloa crus-galli. In addition, the Ki in assay [1] worked out at 250 nM.

In the case of `CCOC(=O)Sc1nc2cc(N3C(=O)c4ccccc4C3=O)c(F)cc2s1`, the inhibition of growth at 150 g/ha was 80% with Abutilon theophrasti; 80% in the assay with Eclipta prostrata; 80% in the assay with Amaranthus retroflexus; below 50% in the assay with Setaria faberi; below 50% in the assay with Digitaria sanguinalis; below 50% in the assay with Echinochloa crus-galli. The Ki in assay [1] was 510 nM.

Regarding `CCOC(=O)CCCSc1nc2cc(N3C(=O)C4=C(CCCC4)C3=O)c(Cl)cc2s1`, the inhibition of growth at 150 g/ha with Brassica juncea is below 50%; in the assay with Eclipta prostrata it was 60%; in the assay on Amaranthus retroflexus, 80%; with Setaria faberi it was below 50%; with Digitaria sanguinalis, below 50%; in the assay with Echinochloa crus-galli, below 50%. In addition, the Ki in assay [1] turned out to be 750 nM.

As to `CCOC(=O)CCSc1nc2cc(N3C(=O)c4ccccc4C3=O)c(F)cc2s1`, the Ki in assay [1] was determined as 5520 nM.

With `CCOC(=O)CSc1nc2cc(N3C(=O)C4=C(CCCC4)C3=O)c(Cl)cc2s1`, the inhibition of growth at 150 g/ha in the assay with Brassica juncea was below 50%; in the assay with Eclipta prostrata, 60%; in the assay with Amaranthus retroflexus, 80%; with Setaria faberi, below 50%; in the assay on Digitaria sanguinalis, below 50%; in the assay with Echinochloa crus-galli it was below 50%. Further, the Ki in assay [1] came to 1660 nM.

In the case of `CCOC(=O)C(C)Sc1nc2cc(N3C(=O)c4ccccc4C3=O)c(F)cc2s1` (stereo not given), in assay [1], the Ki worked out at 132000 nM.

Consider `CCOC(=O)CCSc1nc2cc(N3C(=O)c4ccccc4C3=O)c(Cl)cc2s1`, for which the Ki in assay [1] came to 3760 nM.

`COC(=O)CSc1nc2cc(N3C(=O)c4ccccc4C3=O)c(F)cc2s1`: the Ki in assay [1] worked out at 2250 nM.

With `CCOC(=O)C(C)Sc1nc2cc(N3C(=O)C4=C(CCCC4)C3=O)c(F)cc2s1` (stereo not given), the inhibition of growth at 150 g/ha was 80% in the assay with Brassica juncea; 80% in the assay with Eclipta prostrata; 80% in the assay with Amaranthus retroflexus; 60% with Setaria faberi; 60% in the assay on Digitaria sanguinalis; 60% with Echinochloa crus-galli. For the same molecule, in assay [1], the Ki is 290 nM.

Turning to `CC(C)(C)OC(=O)CSc1nc2cc(N3C(=O)C4=C(CCCC4)C3=O)c(F)cc2s1`, the inhibition of growth at 150 g/ha in the assay with Brassica juncea was 80%; in the assay with Eclipta prostrata, 80%; in the assay on Amaranthus retroflexus, 80%; in the assay on Setaria faberi, below 50%; with Digitaria sanguinalis, 60%; in the assay on Echinochloa crus-galli, below 50%. For the same molecule, the Ki in assay [1] is 180 nM.

As to `CCCOC(=O)CSc1nc2cc(N3C(=O)C4=C(CCCC4)C3=O)c(F)cc2s1`, the inhibition of growth at 150 g/ha in the assay on Brassica juncea is 60%; in the assay with Eclipta prostrata, 80%; in the assay on Amaranthus retroflexus it was 80%; in the assay on Setaria faberi it was below 50%; in the assay with Digitaria sanguinalis it was 60%; with Echinochloa crus-galli, 60%. For the same molecule, the Ki in assay [1] was 280 nM.

Take `CC(C)OC(=O)CSc1nc2cc(N3C(=O)c4ccccc4C3=O)c(F)cc2s1`: the inhibition of growth at 150 g/ha in the assay on Abutilon theophrasti is 80%; with Eclipta prostrata it was 60%; with Amaranthus retroflexus it was 80%; in the assay with Setaria faberi, below 50%; in the assay with Digitaria sanguinalis, below 50%; with Echinochloa crus-galli it was below 50%. Moreover, in assay [1], the Ki amounted to 1500 nM.

With `CCOC(=O)Sc1nc2cc(N3C(=O)C4=C(CCCC4)C3=O)c(Cl)cc2s1`, the inhibition of growth at 150 g/ha in the assay with Brassica juncea is below 50%; in the assay with Eclipta prostrata it was 50%; in the assay on Amaranthus retroflexus it was 50%; with Setaria faberi it was below 50%; in the assay on Digitaria sanguinalis, below 50%; with Echinochloa crus-galli, below 50%. Moreover, the Ki in assay [1] was 470 nM.

Turning to `CCOC(=O)C(C)Sc1nc2cc(N3C(=O)C4=C(CCCC4)C3=O)c(Cl)cc2s1` (stereo not given), the inhibition of growth at 150 g/ha in the assay with Brassica juncea was below 50%; with Eclipta prostrata, 60%; in the assay with Amaranthus retroflexus, 60%; in the assay on Setaria faberi it was below 50%; with Digitaria sanguinalis, below 50%; with Echinochloa crus-galli, below 50%. Moreover, the Ki in assay [1] amounted to 800 nM.

Consider `CCOC(=O)C(C)Sc1nc2cc(N3C(=O)c4ccccc4C3=O)c(Cl)cc2s1` (stereo not given), for which the Ki in assay [1] was determined as 85900 nM.

On to `COC(=O)Sc1nc2cc(N3C(=O)C4=C(CCCC4)C3=O)c(F)cc2s1`, for which the inhibition of growth at 150 g/ha is 80% with Brassica juncea; 80% in the assay on Eclipta prostrata; 80% with Amaranthus retroflexus; below 50% in the assay with Setaria faberi; below 50% with Digitaria sanguinalis; below 50% with Echinochloa crus-galli. In addition, the Ki in assay [1] was 80 nM.

For the molecule `COC(=O)Sc1nc2cc(N3C(=O)C4=C(CCCC4)C3=O)c(Cl)cc2s1`, the inhibition of growth at 150 g/ha in the assay on Brassica juncea was below 50%; in the assay with Eclipta prostrata, 60%; in the assay on Amaranthus retroflexus it was 60%; with Setaria faberi it was below 50%; with Digitaria sanguinalis, below 50%; with Echinochloa crus-galli it was below 50%. Besides, in assay [1], the Ki is 520 nM.

As to `CCCOC(=O)CSc1nc2cc(N3C(=O)c4ccccc4C3=O)c(F)cc2s1`, the inhibition of growth at 150 g/ha was 80% in the assay with Abutilon theophrasti; 80% in the assay with Amaranthus retroflexus; 50% in the assay on Setaria faberi; below 50% in the assay on Digitaria sanguinalis; below 50% in the assay on Echinochloa crus-galli. The Ki in assay [1] was determined as 1240 nM.
